Reference: publication PMC4227885 (Science translational medicine, 2013)
Read-outs that look alike come from different tables or passages of the source. Values belong to the compound of their own block, whether it stands above or below them.

What was measured:
[1] = target: human cytochrome bc1 (derived from HEK-293 cells) (Homo sapiens, UniProt P00156); assay: Inhibition of human cytochrome bc1 activity; type: biochemical
[2] = test system: P. berghei ookinete; assay: In vitro ookinete assay; type: cell-based; details: read-out: IC50 ookinete production
[3] = test system: P. yoelii in CD1 Swiss mice; details: for ED90: P. yoelii, 4-day test, oral, PEG400 vehicle
[4] = test system: P. falciparum strains (D6, 3D7, Dd2, W2, recent isolates from SE Asia, TM90-C2B); type: cell-based, Plasmodium falciparum; details: atovaquone-resistant clinical isolate TM90-C2B
[5] = test system: transgenic P. falciparum clone D10yDHOD; assay: Susceptibility of transgenic clone expressing yeast DHOD; type: cell-based, Plasmodium falciparum
[6] = test system: P. falciparum clinical isolates; assay: Ex vivo susceptibility of clinical field isolates, modified WHO microtest; type: cell-based, Plasmodium falciparum; details: read-out: median EC50, Papua, Indonesia
Procedure, shortened: (§1)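 Isolates were taken from patients attending malaria clinics in southern Papua, Indonesia, and tested ex vivo by a modified WHO microtest. Median IC50 was reported separately for each species. Comparisons used the Wilcoxon rank sum test.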

[7] = test system: P. vivax clinical isolates; assay: as above; type: cell-based, Plasmodium vivax; details: read-out: median EC50, Papua, Indonesia
Procedure, shortened: as §1

[8] = test system: J774 mouse macrophages; type: cell-based
[9] = test system: human foreskin fibroblasts (HFF); type: cell-based
[10] = test system: murine bone marrow derived hematopoietic progenitors (CFU-GM, BFUE, CFU-GEMM); type: cell-based
[11] = target: P. falciparum cytochrome bc1 (Plasmodium falciparum, UniProt Q02768); type: biochemical; details: read-out: IC50, nM P. falciparum cytochrome bc1; P. falciparum mitochondria
Sequence of P. falciparum cytochrome bc1 (Q02768 whole entry): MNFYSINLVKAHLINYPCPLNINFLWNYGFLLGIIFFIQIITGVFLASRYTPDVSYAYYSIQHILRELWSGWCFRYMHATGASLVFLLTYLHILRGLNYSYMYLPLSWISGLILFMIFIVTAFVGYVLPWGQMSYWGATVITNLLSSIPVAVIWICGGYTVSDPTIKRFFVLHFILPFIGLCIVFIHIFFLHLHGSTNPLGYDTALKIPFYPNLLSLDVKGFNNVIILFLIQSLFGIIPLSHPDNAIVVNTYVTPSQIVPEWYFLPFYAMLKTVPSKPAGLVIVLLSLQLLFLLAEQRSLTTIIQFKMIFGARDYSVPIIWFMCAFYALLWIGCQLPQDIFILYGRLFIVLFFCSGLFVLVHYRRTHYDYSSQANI

[12] = test system: P. falciparum; assay: In vitro parasite reduction ratio; type: cell-based
[13] = test system: P. falciparum strains (D6, Dd2, TM90-C2B, V1/S); assay: In vitro isobolar testing with proguanil, fixed combination ratios; type: cell-based; details: isobolar testing against 4 strains
[14] = test system: P. berghei infected ICR mice; assay: Thompson test, blood stage efficacy; type: in vivo
[15] = test system: P. falciparum; assay: Immuno-deficient; type: in vivo
Procedure, shortened: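 NOD-scid IL2Rγnull-type immunodeficient mice were engrafted with human erythrocytes and infected with P. falciparum. The test compound was given orally daily for 4 consecutive days as a non-optimized suspension, not in PEG400 (3 vehicle mice, 11 treated). Parasitemia was measured by FACS, with Giemsa smears at 48 h. Blood levels were followed over 23 h after the first dose. ED90 was taken at day 7 versus vehicle. AUCED90 was estimated graphically from AUC0→23h versus log10 day-7 parasitemia for each mouse.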

[16] = test system: exoerythrocytic stages of P. berghei; assay: In vitro liver stage assay, luciferase sporozoites on HEPG2 hepatoma cells; type: cell-based; details: read-out: EC50, luciferase expression, 44 h post infection
Procedure, shortened: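 Luciferase-expressing P. berghei sporozoites were added to HepG2 hepatoma monolayers and allowed to infect for 1 h. A dilution series of the test compound was then added and plates were incubated at 37 °C. Luciferase was read 44 h post infection. EC50 came from a nonlinear logistic dose-response fit.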

[17] = test system: P. cynomolgi liver schizonts; assay: In vitro liver stage assay in primary rhesus hepatocytes; type: cell-based; details: read-out: IC50 liver schizonts, 6-day incubation
[18] = test system: P. berghei (luciferase) sporozoite infections of BALB/c mice; assay: In vivo liver stage, sporozoite infection with bioluminescence imaging; details: per os one hour post infection
Procedure, shortened: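 BALB/c mice (5 per group) were infected with luciferase-expressing P. berghei sporozoites. One hour later they received a single dose of test compound by gavage; untreated mice served as controls. For bioluminescence imaging at 44 h and on days 6 and 13, mice were injected with D-luciferin and anesthetized, tracking liver and blood stages.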

[19] = test system: P. falciparum (NF54) gametocytes (Stage I-II); assay: Inhibition of early stage gametocyte development; type: cell-based; details: three days exposure of Stage I-II gametocytes
[20] = test system: late stage IV - V P. falciparum gametocytes; assay: Late stage gametocyte viability, high content imaging; type: cell-based; details: read-out: IC50 stage IV-V gametocyte viability
[21] = test system: P. berghei oocyst formation in Anopheles stephensi mosquitoes; assay: Oocyst formation after membrane feeding of drug-spiked infected blood; type: in vivo
Procedure, shortened: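 Mouse blood infected with GFP-expressing P. berghei was mixed with the test compound and placed at once in membrane feeders at 39 °C. It was offered to about 75 overnight-starved mosquitoes. After 7 days, fluorescent oocysts on dissected midguts were counted by semi-automated image capture and analysis. DMSO was the negative control.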

[22] = test system: P. falciparum strain 3D7 oocyst formation; assay: Standard membrane feeding assay; type: in vivo
[23] = test system: P. berghei oocysts in Anopheles stephensi; assay: In vivo transmission blocking, mosquitoes fed on treated infected mice; details: for inhibition at 10 mg/kg: read-out: inhibition of oocyst production
Procedure, shortened: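 Mice at about 3% P. berghei parasitemia received a single oral dose of test compound (0.1–10 mg/kg) or vehicle. Female Anopheles stephensi fed on the mice 1 h after treatment. Midguts were dissected on day 10 post infection and examined for oocysts. Dihydroartemisinin and primaquine (10 mg/kg) were positive controls.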

[24] = Pharmacokinetics in mice, intravenous and oral; type: in vivo, mouse; details: 0.3 mg/kg oral in PEG400
Procedure, shortened: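 Non-fasted male Swiss outbred mice were used. The IV dose was 0.1 mg/kg, formulated in mouse plasma and given via the tail vein. The oral dose was 0.3 mg/kg by gavage, as a solution in undiluted PEG400.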

[25] = Aqueous solubility, kinetic and thermodynamic methods; type: physicochemical
Procedure, shortened: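 Kinetic method: DMSO stock diluted into various media. Thermodynamic method: equilibrium solubility with physiologically relevant media and incubation time.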

[26] = Metabolic stability in liver microsomes; type: in vitro ADME; details: in vitro incubation with liver microsomes, multiple species
[27] = test system: major cytochrome P450 enzymes; assay: Cytochrome P450 inhibition; type: in vitro ADME; details: at concentrations needed for efficacy
[28] = target: hERG (human-Ether-a-go-go-Related Gene) channel (Homo sapiens, UniProt Q12809); type: cell-based
Sequence of hERG (human-Ether-a-go-go-Related Gene) channel (Q12809 whole entry): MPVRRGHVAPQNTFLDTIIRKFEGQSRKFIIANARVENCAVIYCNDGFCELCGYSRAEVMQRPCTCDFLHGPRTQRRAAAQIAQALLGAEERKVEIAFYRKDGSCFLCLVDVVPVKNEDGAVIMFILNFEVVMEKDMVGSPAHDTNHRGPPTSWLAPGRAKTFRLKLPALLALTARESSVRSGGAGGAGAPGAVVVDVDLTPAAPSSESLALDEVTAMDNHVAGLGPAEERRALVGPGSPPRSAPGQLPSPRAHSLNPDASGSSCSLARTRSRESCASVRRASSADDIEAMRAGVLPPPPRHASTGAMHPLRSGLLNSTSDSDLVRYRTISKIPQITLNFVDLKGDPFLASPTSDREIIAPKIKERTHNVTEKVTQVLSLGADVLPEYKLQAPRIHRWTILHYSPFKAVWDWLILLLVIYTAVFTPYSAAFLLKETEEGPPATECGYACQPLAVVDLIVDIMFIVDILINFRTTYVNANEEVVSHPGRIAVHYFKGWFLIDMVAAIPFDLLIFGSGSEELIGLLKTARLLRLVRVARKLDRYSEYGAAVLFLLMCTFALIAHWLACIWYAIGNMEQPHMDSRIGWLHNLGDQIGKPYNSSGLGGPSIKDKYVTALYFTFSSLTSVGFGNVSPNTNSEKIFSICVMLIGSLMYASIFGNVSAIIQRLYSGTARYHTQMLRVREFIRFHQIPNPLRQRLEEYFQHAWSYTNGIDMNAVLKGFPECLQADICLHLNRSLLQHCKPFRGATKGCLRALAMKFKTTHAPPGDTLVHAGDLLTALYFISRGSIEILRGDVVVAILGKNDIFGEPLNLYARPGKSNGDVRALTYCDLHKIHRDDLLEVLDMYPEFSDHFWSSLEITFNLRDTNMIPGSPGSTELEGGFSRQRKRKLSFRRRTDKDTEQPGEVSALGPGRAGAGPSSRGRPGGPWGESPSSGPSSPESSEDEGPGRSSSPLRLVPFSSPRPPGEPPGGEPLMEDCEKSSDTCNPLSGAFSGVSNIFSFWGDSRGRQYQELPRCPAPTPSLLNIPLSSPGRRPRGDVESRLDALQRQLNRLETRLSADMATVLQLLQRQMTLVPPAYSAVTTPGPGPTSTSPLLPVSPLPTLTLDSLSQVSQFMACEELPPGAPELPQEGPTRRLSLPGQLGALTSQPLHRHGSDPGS

[29] = test system: 5-strain Ames bacterial assay; type: cell-based
[30] = test system: 100 neurotransmitter receptors, peptide receptors, ion channels, reuptake sites, and enzymes
[31] = test system: two rat cell lines; details: read-out: IC50 level, ATP levels; either of two rat cell lines, galactose medium
[32] = test system: P. falciparum strain 3D7 oocyst formation; details: comparable SMFA; cited from earlier work

Compound: O=C1C(O)=C([C@H]2CC[C@H](c3ccc(Cl)cc3)CC2)C(=O)c2ccccc21 [Atovaquone, reference compound]
IC50 [1]: 460 nM
IC50 ([2]; Plasmodium berghei, 24 h): 67 nM
ED90 [3]: 0.04 mg/kg/day

IC50 ([1]; read-out: IC50 human cytochrome bc1, enzyme derived from HEK cells): 1990 nM
Compound: Cc1[nH]c2ccccc2c(=O)c1-c1ccc(Oc2ccc(OC(F)(F)F)cc2)cc1 [ELQ-271]

Compound: COc1cc2[nH]c(C)c(-c3ccc(Oc4ccc(OC(F)(F)F)cc4)cc3)c(=O)c2cc1Cl [ELQ-300]
cross-resistance with atovaquone in TM90-C2B [4]: 1.3 fold
sensitivity of D10yDHOD transfectants [5]: insensitive
EC50 [6]: 14.9 nM
EC50 [7]: 17.9 nM
IC50 [8]: > 10000 nM
IC50 [9]: > 10000 nM
IC50 [10]: > 10000 nM
IC50 ([1]; read-out: IC50, nM human cytochrome bc1, derived from HEK-293 cells): > 10000 nM
IC50 [11]: 0.58 nM
time required to kill >99.9% of parasites ([12]; 10x EC50 concentration): ≈ 100 h
speed of action ([12]; exposure up to 120 hr): slow-acting
interaction with proguanil [13]: strong pharmacological synergism
curative blood stage dose ([14]; Thompson or Peter's tests): 1 mg/kg
fifty percent effective dose (ED50) ([14]; Thompson test, P. berghei, ICR mice): 0.016 mg/kg/day
dose that reduced parasitemia by 90% at day 7 (ED90) ([15]; SCID mice, oral daily for four days, suspension formulation): 5.9 mg/kg/day
estimated exposure at the ED90 dose (AUCED90) ([15]; SCID mouse model, blood): 1.1 μg·h/mL/day
EC50 [16]: 1.02 nM
IC50 [17]: ~100 nM
single dose that completely blocked infection [18]: ≥ 0.03 mg/kg
lowest exposure preventing gametocyte development to Stage IV [19]: ≤ 0.1 µM
IC50 ([20]; 72 hr): 71.9 nM
IC50 ([2]; first 24 h of development, GFP endpoint): 56 nM
reduction of oocyst burden in mosquito midguts ([21]; 10 nM): 19.2%
reduction of the total oocyst count relative to controls ([21]; blood containing 100 nM): 99.4%
oocyst formation ([21]; blood containing 1 μM drug): no oocysts formed
concentration that completely blocked oocyst formation ([22]; one of two independent studies): ≥ 10 nM
reduction in oocyst formation ([22]; the other study, 10 nM): 95.9%
dose that completely prevented transmission (oocyst development) ([23]; single oral dose, feeding one hour after treatment): ≥ 0.1 mg/kg
Tmax [24]: approximately 7.5 h
oral bioavailability [24]: approximately 100%
aqueous solubility [25]: low aqueous solubility
stability to metabolic degradation by cytochrome P450 enzymes [26]: highly stable
inhibition of the major cytochrome P450 enzymes [27]: did not inhibit
IC50 [28]: > 11000 nM
mutagenic potential [29]: lacks mutagenic potential
inhibition in screen of 100 targets [30]: did not observe any significant inhibition
IC50 [31]: > 100000 nM
non-recrudescence dose relative to atovaquone ([3]; P. yoelii murine model): 30 times lower
ED90 [3]: 0.15 mg/kg/day
AUCED90 ([3]; mouse, in vivo): 1.4 μg·h/mL/day
drug exposure (AUC0-24 h) in peripheral blood at the ED90 ([3]; mouse, in vivo, po): 1400 ng·h/mL

Compound: C[C@H]1Cc2c([nH]c3cc(Cl)c(F)cc23)[C@@]2(N1)C(=O)Nc1ccc(Cl)cc12 [NITD609]
concentration required to completely inhibit oocyst formation [32]: 500 nM

Compound: C[C@H]1[C@@H](O)O[C@@H]2O[C@@]3(C)CC[C@H]4[C@H](C)CC[C@@H]1[C@@]24OO3 [dihydroartemisinin]
inhibition at 10 mg/kg [23]: 63.7%

Compound: COc1cc(NC(C)CCCN)c2ncccc2c1 (stereo not shown) [primaquine]
inhibition at 10 mg/kg [23]: 95.4%

Compound: COc1ccc(C[C@H](N)C(=O)N[C@H]2[C@@H](O)[C@H](n3cnc4c(N(C)C)ncnc43)O[C@@H]2CO)cc1 [puromycin, reference compound]
IC50 ([20]; Plasmodium falciparum, 72 h): 75.3 nM
